# Laboratory results published in ChEMBL document CHEMBL4390678, “Structure-Activity Relationship of Purine and Pyrimidine Nucleotides as Ecto-5'-Nucleotidase (CD73) Inhibitors” (J Med Chem, 2019).
# Assays:
# 5'-nucleotidase [1] = biological target: T1, 5'-nucleotidase (Rattus norvegicus, UniProt P21588); experiment: Inhibition of recombinant rat C-terminal His-tagged soluble form of CD73 expressed in baculovirus infected Sf9 insect cells using [2,8-3H]AMP as substrate measured after 25 mins by scintillation counting method
# T1 sequence (P21588 whole entry): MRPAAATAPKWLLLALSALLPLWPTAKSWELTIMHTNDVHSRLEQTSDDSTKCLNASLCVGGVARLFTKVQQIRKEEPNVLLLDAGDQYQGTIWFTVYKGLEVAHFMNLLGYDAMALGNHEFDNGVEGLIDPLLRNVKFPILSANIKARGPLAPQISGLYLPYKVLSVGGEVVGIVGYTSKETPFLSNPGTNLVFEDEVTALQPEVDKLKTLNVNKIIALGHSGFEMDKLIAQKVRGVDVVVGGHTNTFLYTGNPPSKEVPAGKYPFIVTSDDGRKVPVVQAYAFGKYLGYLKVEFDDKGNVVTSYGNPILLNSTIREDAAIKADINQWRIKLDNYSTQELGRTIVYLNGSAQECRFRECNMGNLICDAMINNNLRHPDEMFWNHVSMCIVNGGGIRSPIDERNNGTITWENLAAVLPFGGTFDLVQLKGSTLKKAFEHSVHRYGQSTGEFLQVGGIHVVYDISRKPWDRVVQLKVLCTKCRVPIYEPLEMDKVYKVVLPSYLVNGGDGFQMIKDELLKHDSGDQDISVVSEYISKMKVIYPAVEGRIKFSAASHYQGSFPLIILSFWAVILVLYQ
# Outline: (§1)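 Enzyme is soluble rat CD73 from Sf9 cells, 1.63 ng per vial, in 25 mM Tris, 140 mM NaCl, 25 mM NaH2PO4, pH 7.4. […] Stopped by LaCl3 precipitation and GF/B filtration, then counted. Each compound first screened at 1 µM.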
# [2] = biological target: T2, 5'-nucleotidase (Rattus norvegicus) (UniProt P21588); experiment: Inhibition of recombinant rat C-terminal His-tagged soluble form of CD73 expressed in baculovirus infected Sf9 insect cells at 1 uM using [2,8-3H]AMP as substrate measured after 25 mins by scintillation counting method relative to control; outline: as §1
# T2 sequence (whole entry): T1 sequence (P21588 whole entry)
# 5'-nucleotidase [3] = biological target: T3, 5'-nucleotidase (Homo sapiens, UniProt P21589); experiment: Inhibition of CD73 in human MDA-MB-231 cell membranes using [2,8-3H]AMP as substrate measured after 25 mins by scintillation counting method
# Outline: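 MDA-MB-231 membranes (7.4 ng protein per vial) in 25 mM Tris, 140 mM NaCl, 25 mM NaH2PO4, pH 7.4. […] Stopped with cold LaCl3/acetate buffer pH 4.0 and filtered on GF/B. Background-subtracted and normalized to the uninhibited control.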
# 5'-nucleotidase [4] = biological target: T3, 5'-nucleotidase; experiment: Inhibition of recombinant human C-terminal His-tagged soluble form of CD73 expressed in baculovirus infected Sf9 insect cells using [2,8-3H]AMP as substrate measured after 25 mins by scintillation counting method
# Outline: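 Soluble human CD73 lacking the GPI signal, with a C-terminal 6xHis tag, secreted from baculovirus-infected Sf9 cells and purified on Ni-NTA; 0.365 ng per vial. […] Product separated by lanthanum chloride precipitation and filtration, then scintillation counted.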
# Homo sapiens = organism: Homo sapiens; experiment: Inhibition of cytosolic nucleotidase in MaMel.65-CD73 cell cytosolic extract (unknown origin) at 100 uM using AMP as substrate preincubated for 5 mins followed by substrate addition and measured after 60 mins by malachite green oxalate dye based colorimetric method relative to control
# Outline: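 Cytosolic extract of CRISPR CD73-knockout MaMel.65 melanoma cells, 15.25 µg, in 50 mM Tris pH 7.0 with 100 mM KCl and 5 mM MgCl2. […] After 60 min, heat-stopped at 95°C. Released phosphate read with malachite green/molybdate at 600 nm. Levamisole 1 mM plus NaF 5 mM served as positive control. Three experiments in duplicate.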
# T3 sequence (P21589 whole entry): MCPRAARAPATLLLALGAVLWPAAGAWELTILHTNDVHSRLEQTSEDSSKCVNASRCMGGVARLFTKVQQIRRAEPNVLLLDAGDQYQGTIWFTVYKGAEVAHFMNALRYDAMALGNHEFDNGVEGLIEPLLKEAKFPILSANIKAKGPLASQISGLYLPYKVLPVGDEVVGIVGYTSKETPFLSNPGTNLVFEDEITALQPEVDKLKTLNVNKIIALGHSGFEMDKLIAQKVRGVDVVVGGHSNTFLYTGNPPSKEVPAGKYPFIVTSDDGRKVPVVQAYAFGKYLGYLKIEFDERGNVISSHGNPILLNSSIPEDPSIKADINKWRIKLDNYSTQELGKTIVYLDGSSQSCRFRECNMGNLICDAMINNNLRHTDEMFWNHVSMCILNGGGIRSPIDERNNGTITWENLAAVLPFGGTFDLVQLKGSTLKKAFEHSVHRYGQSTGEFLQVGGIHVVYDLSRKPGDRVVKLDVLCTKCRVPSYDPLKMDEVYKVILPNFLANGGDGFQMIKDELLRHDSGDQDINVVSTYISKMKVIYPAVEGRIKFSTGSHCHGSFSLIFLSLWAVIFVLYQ
Ki (5'-nucleotidase [1]),inhibition [2],Ki (5'-nucleotidase [3]),Ki (5'-nucleotidase [4]),inhibition (Homo sapiens),Compound
162 nM,> 50%,,,,O=c1[nH]c(=O)n([C@@H]2O[C@H](COP(=O)(O)CP(=O)(O)O)[C@@H](O)[C@H]2O)cc1I
1830 nM,> 50%,,,,O=c1ccn([C@@H]2O[C@H](COP(=O)(O)CP(=O)(O)O)[C@@H](O)[C@H]2O)c(=O)[nH]1
> 1000 nM,19%,,,,O=c1cc(O)ccn1[C@@H]1O[C@H](COP(=O)(O)CP(=O)(O)O)[C@@H](O)[C@H]1O
1860 nM,> 50%,,,,Cn1c(=O)ccn([C@@H]2O[C@H](COP(=O)(O)CP(=O)(O)O)[C@@H](O)[C@H]2O)c1=O
> 1000 nM,21%,,,,O=c1cnn([C@@H]2O[C@H](COP(=O)(O)CP(=O)(O)O)[C@@H](O)[C@H]2O)c(=O)[nH]1
88.6 nM,> 50%,,,,Nc1ncnc2c1ccn2[C@@H]1O[C@H](COP(=O)(O)CP(=O)(O)O)[C@@H](O)[C@H]1O
338 nM,> 50%,,,,Cc1cn([C@@H]2O[C@H](COP(=O)(O)CP(=O)(O)O)[C@@H](O)[C@H]2O)c(=O)[nH]c1=O
257 nM,> 50%,,,,CO/N=c1/ccn([C@@H]2O[C@H](COP(=O)(O)CP(=O)(O)O)[C@@H](O)[C@H]2O)c(=O)[nH]1
> 1000 nM,2%,,,,N[C@@H]1[C@H](O)[C@@H](COP(=O)(O)CP(=O)(O)O)O[C@H]1n1ccc(=O)[nH]c1=O
1750 nM,> 50%,,,,O=c1ccn([C@@H]2O[C@H](COP(=O)(O)CP(=O)(O)O)[C@@H](O)[C@@H]2F)c(=O)[nH]1
18.8 nM,> 50%,6.29 nM,6.88 nM,-5%,O=c1[nH]/c(=N/OCc2ccc3ccccc3c2)ccn1[C@@H]1O[C@H](COP(=O)(O)CP(=O)(O)O)[C@@H](O)[C@H]1O
321 nM,> 50%,,,,Cc1cn([C@@H]2O[C@H](COP(=O)(O)CP(=O)(O)O)[C@@H](O)[C@H]2O)c(=O)[nH]/c1=N/OCc1ccccc1
> 1000 nM,8%,,,,O=c1ccn([C@@H]2O[C@H](COP(=O)(O)CP(=O)(O)O)[C@@H](O)[C@@H]2O)c(=O)[nH]1
> 1000 nM,4%,,,,O=c1ccn([C@@H]2O[C@H](COP(=O)(O)CCP(=O)(O)O)[C@@H](O)[C@H]2O)c(=O)[nH]1
> 1000 nM,11%,,,,O=c1ccn([C@@H]2O[C@H](COP(=O)(O)CP(=O)(O)O)[C@@H](O)[C@H]2F)c(=O)[nH]1
86.7 nM,> 50%,,,,O=c1[nH]c(=O)n([C@@H]2O[C@H](COP(=O)(O)CP(=O)(O)O)[C@@H](O)[C@H]2O)cc1Cl
424 nM,> 50%,,,,C=C(Cl)c1cn([C@@H]2O[C@H](COP(=O)(O)CP(=O)(O)O)[C@@H](O)[C@H]2O)c(=O)[nH]c1=O
> 1000 nM,9%,,,,[N-]=[N+]=N[C@@H]1[C@H](O)[C@@H](COP(=O)(O)CP(=O)(O)O)O[C@H]1n1ccc(=O)[nH]c1=O
> 1000 nM,9%,,,,Cc1cn([C@@H]2O[C@H](COP(=O)(O)CCP(=O)(O)O)[C@@H](O)[C@H]2O)c(=O)[nH]c1=O
276 nM,> 50%,,,,C#Cc1cn([C@@H]2O[C@H](COP(=O)(O)CP(=O)(O)O)[C@@H](O)[C@H]2O)c(=O)[nH]c1=O
> 1000 nM,7%,,,,CCCn1c(=O)ccn([C@@H]2O[C@H](COP(=O)(O)CP(=O)(O)O)[C@@H](O)[C@H]2O)c1=O
2030 nM,> 50%,,,,Cc1cn([C@@H]2O[C@H](COP(=O)(O)CP(=O)(O)O)[C@@H](O)[C@H]2O)c(=O)nc1N
112 nM,> 50%,,,,O=c1[nH]/c(=N\OCc2ccccc2)ccn1[C@@H]1O[C@H](COP(=O)(O)CP(=O)(O)O)[C@@H](O)[C@H]1O
> 1000 nM,7%,,,,O=c1ccn([C@@H]2O[C@H](COP(=O)(O)CP(=O)(O)O)[C@@H](O)[C@H]2O)c(=S)[nH]1
88.7 nM,> 50%,,,,O=c1[nH]c(=O)n([C@@H]2O[C@H](COP(=O)(O)CP(=O)(O)O)[C@@H](O)[C@H]2O)cc1Br
898 nM,> 50%,,,,Nc1ccn([C@@H]2O[C@H](COP(=O)(O)CP(=O)(O)O)[C@@H](O)[C@H]2O)c(=O)n1
> 1000 nM,4%,,,,CCn1c(=O)ccn([C@@H]2O[C@H](COP(=O)(O)CP(=O)(O)O)[C@@H](O)[C@H]2O)c1=O

# Further lines, the compound ahead of its results:
Compound,Ki (5'-nucleotidase [1]),inhibition [2],Ki (5'-nucleotidase [3]),Ki (5'-nucleotidase [4]),inhibition (Homo sapiens)
Nc1ncnc2c1ncn2[C@@H]1O[C@H](COP(=O)(O)CP(=O)(O)O)[C@@H](O)[C@H]1N,> 1000 nM,2%,,,
Nc1ncnc2c1ncn2[C@@H]1O[C@H](COP(=O)(O)CP(=O)(O)O)C[C@H]1O,1970 nM,> 50%,,,
CCOP(=O)(O)OP(=O)(O)OC[C@H]1O[C@@H](n2ccc(=O)[nH]c2=S)[C@H](O)[C@@H]1O,> 1000 nM,10%,,,
Nc1ccnc2c1ncn2[C@@H]1O[C@H](COP(=O)(O)CP(=O)(O)O)[C@@H](O)[C@H]1O,> 1000 nM,36%,,,
O=c1ccn([C@@]23C[C@H]2[C@H](COP(=O)(O)CP(=O)(O)O)[C@@H](O)[C@H]3O)c(=O)[nH]1,> 1000 nM,12%,,,
Nc1nc(=O)n([C@@H]2O[C@H](COP(=O)(O)CP(=O)(O)O)[C@@H](O)[C@H]2O)cc1F,349 nM,> 50%,,,
Cc1cn([C@H]2C[C@H](O)[C@@H](COP(=O)(O)CP(=O)(O)O)O2)c(=O)[nH]c1=O,639 nM,> 50%,,,
CO[C@@H]1[C@H](O)[C@@H](COP(=O)(O)CP(=O)(O)O)O[C@H]1n1cc(C)c(=O)[nH]c1=O,> 1000 nM,3%,,,
O=c1ccn([C@@H]2O[C@H](COP(=O)(O)CP(=O)(O)O)[C@@H](O)[C@H]2O)c(=O)n1Cc1ccccc1,> 1000 nM,3%,,,
O=c1[nH]/c(=N/OCc2ccccc2)ccn1[C@H]1C[C@H](O)[C@@H](COP(=O)(O)CP(=O)(O)O)O1,780 nM,> 50%,,,
CCn1c(=O)n([C@@H]2O[C@H](COP(=O)(O)CP(=O)(O)O)[C@@H](O)[C@H]2O)cc/c1=N\OCc1ccccc1,262 nM,> 50%,,,
O=c1ccn([C@H]2C[C@H](O)[C@@H](CO[P@@](=O)(O)CP(=O)(O)O)O2)c(=O)[nH]1,> 1000 nM,37%,,,
C=C(Cl)c1cn([C@@H]2O[C@H](COP(=O)(O)CP(=O)(O)O)[C@@H](O)[C@H]2O)c(=O)n(C)c1=O,1050 nM,> 50%,,,
Nc1ncnc2c1ncn2[C@@H]1O[C@H](CO)[C@@H](OP(=O)(O)CP(=O)(O)O)[C@H]1N,> 1000 nM,8%,,,
Nc1nccc2c1ncn2[C@@H]1O[C@H](COP(=O)(O)CP(=O)(O)O)[C@@H](O)[C@H]1O,> 1000 nM,36%,,,
O=c1[nH]/c(=N/OCc2ccccc2)c(F)cn1[C@@H]1O[C@H](COP(=O)(O)CP(=O)(O)O)[C@@H](O)[C@H]1O,85.1 nM,> 50%,16.6 nM,15.9 nM,
Nc1ccn([C@H]2C[C@H](O)[C@@H](COP(=O)(O)CP(=O)(O)O)O2)c(=O)n1,> 1000 nM,18%,,,
Nc1nc(=O)n([C@@H]2O[C@H](COP(=O)(O)CP(=O)(O)O)[C@@H](O)[C@H]2O)cc1I,502 nM,> 50%,,,
Nc1ncnc2c1ncn2[C@H]1C[C@H](O)[C@@H](COP(=O)(O)CP(=O)(O)O)O1,> 1000 nM,30%,,,
